We go through 14 molecules from ChEMBL document CHEMBL4680123, “Synthesis of novel 3-halo-3-nitroflavanones and their activities as DNA methyltransferase inhibitors in cancer cells” (Eur J Med Chem, 2020).

Data set [1] in a line: Chemical stability of compound in DNMT3A-c enzyme buffer assessed as half life at 1 mM by HPLC analysis. Type of data set: physicochemical. Summed up: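 Followed over 15 h by reverse-phase HPLC (H2O/acetonitrile gradient with 0.1% formic acid), detection at 250 nm. Remaining compound taken from HPLC peak area. Mean of at least two experiments.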
In data set [2] the target is DNA (cytosine-5)-methyltransferase 3A (Homo sapiens) (UniProt Q9Y6K1). The experiment in a line: Inhibition of human DNMT3A catalytic domain expressed in Escherichia coli Rosetta-gamiTM 2(DE3) pLysS competent cells using biotinylated 6-FAM double strand DNA comprising unique CpG site […] incubated for 1 hrs by fluorescence based assay.
For data set [3], the target named is DNA (cytosine-5)-methyltransferase 3B (Homo sapiens) (UniProt Q9UBC3). The experiment in a line: Inhibition of human DNMT3B in human KG-1 cells expressing cmv-firefly luciferase assessed as increase in luminescence upto 10 uM incubated for 24 hrs by luciferase reporter gene assay relative to control. Format: cell-based. As to conditions: dose microM <=10, time 24.0 hrs. An outline of the steps:
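KG-1 cells stably carrying firefly luciferase (luc+) under a 50%-methylated CMV promoter, seeded at 20 000 cells/well. Treated 24 h with compound (3.2–10 µM) or DMSO. Luciferase quantified by One-Glo luminescence and expressed as fold induction over DMSO control. Mean of three experiments with standard error.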

Data set [4] has the same target. The experiment in a line: Inhibition of human DNMT3B in human KG-1 cells expressing cmv-firefly luciferase assessed as increase in luminescence at 5 uM incubated for 24 hrs by luciferase reporter gene assay relative to control. Format: cell-based. An outline of the steps: (§1)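 KG-1 cells stably carrying firefly luciferase under a 50% methylated CMV promoter were seeded at 20 000 cells/well. They were exposed to compound (3.2–10 µM range) or DMSO for 24 h, then luciferase was quantified by One-Glo luminescence. Result is fold induction over DMSO control. Mean of three experiments with standard error.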

Data set [5] deals with DNA (cytosine-5)-methyltransferase 3A (Homo sapiens) (UniProt Q9Y6K1). The experiment in a line: Inhibition of human DNMT3A catalytic domain expressed in Escherichia coli Rosetta-gamiTM 2(DE3) pLysS competent cells using biotinylated 6-FAM double strand DNA comprising unique CpG site […] at 32 uM incubated for 1 hrs by fluorescence based assay.
The next data set concerns KG-1. The experiment in a line: Cytotoxicity against human KG-1 cells assessed as reduction in cell viability measured after 72 hrs by APTlite one step luminescence assay. Format: functional, cell-based. Conditions: KG-1, 72 h.
The test system of the next data set is HCT-116. The experiment in a line: Cytotoxicity against human HCT-116 cells assessed as reduction in cell viability measured after 72 hrs by APTlite one step luminescence assay. Format: functional, cell-based. Conditions: HCT-116, 72 h. An outline of the steps:
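KG-1 cells were seeded at 2x10^4 cells/ml in RPMI-1640 with 15% FCS, and HCT116 cells at 1.5x10^4 cells/ml in MEM with HEPES, L-glutamine and 10% FCS, at 37 °C, 5% CO2. Compound was given at 3.2x10-9 to 1x10-5 M on day 0 and again on days 2 and 3. ATP-luminescence read-out on day 4. EC50 is the concentration giving 50% viability loss versus untreated cells. Mean of at least two independent experiments run in duplicate.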

For data set [6], the target named is DNA (cytosine-5)-methyltransferase 3B (Homo sapiens) (UniProt Q9UBC3). The experiment in a line: Inhibition of human DNMT3B in human KG-1 cells expressing cmv-firefly luciferase assessed as increase in luminescence incubated for 24 hrs by luciferase reporter gene assay relative to control. Format: cell-based. Conditions: dose 3.2-10 µM. Summed up: as §1

Active and inactive are the calls of the source. The rule behind the calls is not given here. Some results are limits rather than exact numbers.

Chain of DNA (cytosine-5)-methyltransferase 3A (Homo sapiens) (Q9Y6K1 whole entry, looked up, the tested form may be a part): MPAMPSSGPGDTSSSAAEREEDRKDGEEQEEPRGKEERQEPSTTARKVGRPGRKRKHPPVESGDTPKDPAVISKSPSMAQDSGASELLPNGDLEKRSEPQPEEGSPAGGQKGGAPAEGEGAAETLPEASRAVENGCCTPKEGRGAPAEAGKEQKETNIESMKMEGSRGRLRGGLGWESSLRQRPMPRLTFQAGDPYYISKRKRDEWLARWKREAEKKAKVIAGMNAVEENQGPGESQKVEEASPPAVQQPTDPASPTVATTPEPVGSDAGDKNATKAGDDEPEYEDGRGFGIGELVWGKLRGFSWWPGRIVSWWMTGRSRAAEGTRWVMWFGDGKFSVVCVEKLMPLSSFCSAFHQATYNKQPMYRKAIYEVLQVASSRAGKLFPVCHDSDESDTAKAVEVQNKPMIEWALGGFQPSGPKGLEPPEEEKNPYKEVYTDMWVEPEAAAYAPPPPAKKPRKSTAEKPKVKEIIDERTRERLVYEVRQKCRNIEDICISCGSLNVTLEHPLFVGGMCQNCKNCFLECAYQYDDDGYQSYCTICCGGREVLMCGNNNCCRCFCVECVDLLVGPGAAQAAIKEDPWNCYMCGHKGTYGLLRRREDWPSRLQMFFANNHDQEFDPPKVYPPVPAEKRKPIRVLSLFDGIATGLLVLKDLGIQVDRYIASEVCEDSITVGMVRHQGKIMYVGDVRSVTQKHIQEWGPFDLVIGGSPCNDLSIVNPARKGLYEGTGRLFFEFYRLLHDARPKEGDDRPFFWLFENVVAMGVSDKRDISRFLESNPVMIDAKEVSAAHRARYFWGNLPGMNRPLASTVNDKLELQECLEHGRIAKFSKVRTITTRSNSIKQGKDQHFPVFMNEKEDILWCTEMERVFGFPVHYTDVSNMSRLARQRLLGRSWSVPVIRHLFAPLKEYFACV

For the molecule `COc1ccc([N+](=O)[O-])c(C2Oc3ccccc3C(=O)C2(Cl)[N+](=O)[O-])c1` (stereo not given), the half-life at 1000 µM in data set [1] is 3.4 h. In data set [2] (read-out: EC50), the EC50 turned out to be 4.4 µM. The inhibition entry in data set [3] is “inactive”.
With `CC1([N+](=O)[O-])C(=O)c2ccccc2OC1c1ccccc1[N+](=O)[O-]` (stereo not given), the concentration giving a half-maximal response (EC50) in data set [2] (read-out: EC50) is above 40 µM. For the same molecule, the inhibition entry in data set [3] was “inactive”.
For `O=C1c2ccccc2OC(c2ccccc2[N+](=O)[O-])C1(Cl)[N+](=O)[O-]` (stereo not given), in data set [1], the half-life at 1000 µM is 1 h. The EC50 in data set [2] (read-out: EC50) stood at 4.4 µM. For the same molecule, in data set [3], the inhibition result was “inactive”. In addition, the fold change (FC) in data set [4] was determined as 2.
On to `O=C1c2ccccc2OC(c2ccccc2[N+](=O)[O-])C1[N+](=O)[O-]` (stereo not given), for which, in data set [2], the half-maximal effective concentration (EC50) result is on record as “Not Active”. The same molecule yielded an inhibition in data set [5] of 0%.
On the same counts, the results for `COc1ccc([N+](=O)[O-])c(C2Oc3ccccc3C(=O)C2[N+](=O)[O-])c1` (stereo not given) are “Not Active” and 0%.
`O=C1c2ccccc2OC(c2ccccc2)C1(Br)[N+](=O)[O-]` (stereo not given): the EC50 in data set [2] (read-out: EC50) was determined as 6.7 µM. In addition, the inhibition entry in data set [3] was “inactive”.
Regarding `O=C1c2ccccc2O[C@H](c2ccccc2F)[C@@]1(Br)[N+](=O)[O-]` (racemic), the EC50 in data set [2] (read-out: EC50) is 5.7 µM. For the same molecule, the inhibition entry in data set [3] is “inactive”.
Consider `COc1ccc([N+](=O)[O-])c([C@H]2Oc3ccccc3C(=O)[C@]2(Br)[N+](=O)[O-])c1` (racemic), for which the concentration for a half-maximal effect (EC50) was 12.9 µM with KG-1, 5.3 µM in data set [2] (read-out: EC50) and 8.1 µM with HCT-116. Further, the half-life at 1000 µM in data set [1] was 7 h. For the same molecule, the Activity entry in data set [6] is “Dose-dependent effect”.
Consider `O=C1c2ccccc2OC(c2ccccc2[N+](=O)[O-])C1(I)[N+](=O)[O-]` (racemic), for which the half-life at 1000 µM in data set [1] was above 15 h. Also, the EC50 in data set [2] (read-out: EC50) turned out to be 2.8 µM. The inhibition entry in data set [3] is “inactive”.
As to `COc1ccc([N+](=O)[O-])c([C@H]2Oc3ccccc3C(=O)[C@@]2(Br)[N+](=O)[O-])c1` (racemic), the results for the EC50 (in the data set with KG-1; in data set [2] (read-out: EC50)) were 18.6 µM and 4.7 µM, respectively. Further, in data set [6], the Activity entry is “Dose-dependent effect”.
Turning to `O=C1c2ccccc2O[C@H](c2ccccc2[N+](=O)[O-])[C@@]1(Br)[N+](=O)[O-]` (racemic), the EC50 with KG-1 worked out at 13 µM; in data set [2] (read-out: EC50), 3.2 µM; in the data set on HCT-116, 10.7 µM. Also, in data set [1], the half-life at 1000 µM was 1.7 h. In addition, in data set [6], the Activity result is “Dose-dependent effect”. In addition, the fold change (FC) in data set [4] is 6.1.
As to `COc1ccc([N+](=O)[O-])c([C@H]2Oc3ccccc3C(=O)[C@]2(I)[N+](=O)[O-])c1` (racemic), in data set [1], the half-life at 1000 µM is above 15 h. Moreover, the 50% effective concentration (EC50) in data set [2] (read-out: EC50) came to 2 µM. Also, the inhibition result in data set [3] was “inactive”.
For `O=C1c2ccccc2O[C@H](c2ccccc2[N+](=O)[O-])[C@]1(Br)[N+](=O)[O-]` (racemic), the EC50 in the data set on KG-1 was found to be 5.3 µM; in data set [2] (read-out: EC50), 5.1 µM; in the data set on HCT-116, 12.4 µM. Further, in data set [1], the half-life at 1000 µM was 0.7 h. Besides, in data set [6], the Activity result was “Dose-dependent effect”. The fold change (FC) in data set [4] was 8.8.
On to `O=C1c2ccccc2OC(c2ccccc2)C1[N+](=O)[O-]` (trans isomer), for which, in data set [2], the EC50 result was “Not Active”. Besides, in data set [5], the inhibition came out at 0%.
